The list is not random: actives were taken first. Their share in the collection is about 3.1%.
hERG rescue – hERG (human) protection from proarrhythmic block; Q12809; CHO-hERG, FluxOR thallium flux, dofetilide IC70 present; activation (rescue from dofetilide block), less the hit threshold, % at 10 µM; 310,000 compounds, 0.51% hits; AID 1511;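 active = activation above the mean of controls blocked by dofetilide plus 5 SD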;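 note: thallium influx through hERG after potassium depolarization seen as dye fluorescence rise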
KCNK9 inh – inhibitors of human KCNK9 two-pore domain potassium channel | AID 488922 | Q9NPC2 | 310,000 compounds, 1.2% hits | HEK293 KCNK9, FluxOR thallium flux fluorescence; active compounds read low | B-score at 10 µM;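 active = ratio B-score over 3 SD below the library mean, with starting fluorescence within 5 SD of its mean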;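 note: negative B-score means less thallium flux so channel inhibition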
KCNQ1 block – human KCNQ1 channel inhibition | CHO-K1 KCNQ1, FluxOR thallium flux fluorescence; active compounds read high | B-score at 10 µM | 310,000 compounds, 1.3% hits | AID 2642 | P51787;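 active = compounds whose thallium flux B-score, printed positive for inhibition, exceeds three library SD while starting fluorescence stays within three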;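 note: channel opened by potassium depolarization with thallium stimulus after 20 min compound exposure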
Target sequence (P51787 whole entry, looked up): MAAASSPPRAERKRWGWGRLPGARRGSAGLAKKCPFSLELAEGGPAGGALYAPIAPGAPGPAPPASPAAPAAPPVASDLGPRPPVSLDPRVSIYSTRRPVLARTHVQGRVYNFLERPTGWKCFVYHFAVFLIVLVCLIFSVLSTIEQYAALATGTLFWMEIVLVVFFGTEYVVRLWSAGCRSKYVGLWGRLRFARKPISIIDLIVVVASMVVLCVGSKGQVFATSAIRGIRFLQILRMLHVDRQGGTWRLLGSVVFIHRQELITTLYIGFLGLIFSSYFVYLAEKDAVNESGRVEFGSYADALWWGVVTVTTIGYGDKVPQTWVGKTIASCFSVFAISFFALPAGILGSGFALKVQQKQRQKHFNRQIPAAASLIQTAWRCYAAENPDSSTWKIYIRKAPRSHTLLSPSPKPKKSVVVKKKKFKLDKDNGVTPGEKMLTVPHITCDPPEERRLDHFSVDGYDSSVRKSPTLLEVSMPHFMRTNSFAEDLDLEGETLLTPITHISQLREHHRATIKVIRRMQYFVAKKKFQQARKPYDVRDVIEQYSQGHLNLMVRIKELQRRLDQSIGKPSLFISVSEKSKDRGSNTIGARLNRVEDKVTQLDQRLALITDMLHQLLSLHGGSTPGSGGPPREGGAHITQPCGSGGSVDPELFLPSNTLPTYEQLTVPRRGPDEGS
KCNK3 inh – human KCNK3 channel inhibition, primary screen. B-score at 10 µM. AID 602410. CHO-KCNK3 thallium flux, FluxOR fluorescence; active compounds read low. O14649. 340,000 compounds, 0.84% hits;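 active = B-score under library mean minus 4 SD, starting fluorescence ratio at most library mean plus 5 SD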;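 note: more negative B-score means stronger inhibition of thallium flux through KCNK3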
KCNQ1 pot – potentiators or activators of human KCNQ1 potassium channel; P51787; CHO-K1 KCNQ1, thallium flux FluxOR fluorescence; active compounds read high; B-score at 10 µM; 310,000 compounds, 0.35% hits; AID 2648;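 active = fluorescence ratio B-score, a plate-corrected score, at least three library SD, with initial intensity B-score within 5 SD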
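System: Stable KCNQ1 CHO-K1 line | Incubation: 90 min dye loading and 20 min compound exposure, both at room temperature | Measure: Ratio B score | Medium: Assay buffer for compound exposure, DMSO matched across wells | Compound dosing: Single-concentration screen | Probe or stimulus: K+/Tl+ depolarizing stimulus | Measured by: Kinetic FluxOR fluorescence, 10 s baseline plus 110 s post-stimulus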
* = called active by the depositor; i = inactive; . = no result given.

SMILES	hERG rescue	KCNK9 inh	KCNQ1 block	KCNK3 inh	KCNQ1 pot
CCCn1c(=N)n(CC(=O)C(C)(C)C)c2ccccc21	-5	i	6*	i	i
S=C(NCCc1ccccn1)Nc1cc(Cl)cc(Cl)c1	-11	i	6*	i	i
CCOC(=O)c1[nH]c(C=O)c(C(=O)OCC)c1C	4.9*	i	i	i	13*
CC(Oc1ccc(Cl)cc1Cl)C(=O)Nc1ccncc1 (stereo not drawn)	-11	i	i	i	i
COc1ccc(CCN=C(NS(=O)(=O)c2ccccc2)c2ccccc2)cc1OC	12*	i	i	i	i
COc1ccc(-c2ccc(=O)n(CC(=O)NCC3COCCO3)n2)cc1 (stereo not drawn)	-8	i	i	i	i
COC(=O)c1c(C)[nH]c(C(=O)OCC(=O)c2ccc(C)s2)c1C	.	.	.	i	.
CC(C)Cc1ccc(C(C)C(=O)Nc2cccnc2)cc1 (stereo not drawn)	-16	i	i	i	i
COC(=O)[C@@]12CCCCN1[C@H](c1ccc(-c3cccc(Cl)c3)c(OC)c1)[C@H]1C(=O)N(C)C(=O)[C@H]12	-5	i	i	i	i
CN(CC(=O)Nc1ccccc1Cl)CC(=O)Nc1sc2c(c1C(N)=O)CCC2	-16	i	i	i	i
COc1cc(=O)[nH]c(SCC(=O)Nc2nc3c(s2)CCCC3)n1	-1	i	i	i	i
Cc1cc(OCc2cccc(S(=O)(=O)N3CCOCC3)c2)ccc1Cl	.	.	.	-9.6*	.
CC(C)(C)n1nnnc1C(c1cccs1)N(Cc1cccnc1)Cc1ccco1 (stereo not drawn)	-9	-7.2*	i	i	i
CC(C)n1c(SCC(=O)NC2CC2)nnc1-c1ccco1	-11	i	i	i	i
S=C(Nc1ccc(Cl)cc1)NC1CC2CCCC(C1)N2C1CCCC1 (stereo not drawn)	5.6*	i	i	i	i
CC1C(=O)C(C)C(c2ccc(Br)cc2)NC1c1ccc(Br)cc1 (stereo not drawn)	-9	i	6*	i	i
NC(=O)N/N=C/c1ccc2cccc(OCc3ccccc3)c2n1	-8	i	i	i	i
O=C(N/N=C/c1ccc2cccc(OCc3ccccc3)c2n1)c1ccc(Br)cc1	11*	i	i	i	i
Cc1ccc(OCCSc2nc(NC(C)C)nc(NC(C)C)n2)cc1	-16	i	6*	i	i
O=C(NC1CCSc2ccccc21)c1cc([N+](=O)[O-])ccc1N1CCOCC1 (stereo not drawn)	-11	i	i	i	i
CCOC(=O)c1c(C)n(-c2ccc(C)cc2)c2ccc(OCC(O)CNCC3CCCO3)cc12 (stereo not drawn)	-42	i	7*	i	i
Cc1ccc(-n2c(=S)[nH]c3sc4c(c3c2=O)CCc2ccccc2-4)cc1	-6	i	i	i	i
COc1cccc(CNC(=O)N2CCN(S(=O)(=O)c3ccc(C)cc3)CC2)c1	-8	i	i	i	i
O=C(NCc1ccc2c(c1)OCO2)C1CCCN1C(=O)Nc1cccc(F)c1 (stereo not drawn)	0	i	i	i	i
CCCCN(CC)C(=O)c1cc2cc3ccc(OC)cc3nc2o1	-10	-6.7*	i	i	i
SMILES	hERG rescue	KCNK9 inh	KCNQ1 block	KCNK3 inh	KCNQ1 pot
COc1ccc(NC(=O)c2cccc(S(=O)(=O)N3CCOCC3)c2)cn1	-4	-6.9*	i	i	i
O=C(CC(c1ccccc1)c1ccccc1)Nc1ncn[nH]1	-2	i	i	i	24*
O=C1c2ccncc2C(=O)N1Cc1cccc(Cl)c1	-2	i	i	i	i
O=[N+]([O-])c1cccnc1N1CCCCC1	-9	i	i	i	i
CC/C(=N/NC(=O)c1ccc(Br)o1)c1ccc(Cl)cc1	-1	i	i	i	10*
CCC(Oc1ccccc1)C(=O)Nc1ccc(S(=O)(=O)N2CCOCC2)cc1 (stereo not drawn)	5.0*	i	i	i	i
C/C(=N\NC(=O)c1cc2ccccc2cc1O)c1cccs1	-2	i	i	i	i
c1ccc(NC2=NCCN2CC2CCCC2)cc1	4.9*	i	i	i	i
O=C(CC(=O)c1ccccc1O)c1cccc(F)c1	0	i	i	i	37*
COc1ccc(-c2nc(CC(=O)Nc3cccc(S(=O)(=O)NC4=NCCC4)c3)cs2)cc1	.	.	.	i	.
O=C(COC(=O)c1cc(-c2cccs2)nn1-c1ccccc1)Nc1cccc([N+](=O)[O-])c1	-8	-6.8*	i	i	i
CCN(CC)CCNC(C(=O)Nc1cc(C(F)(F)F)ccc1Cl)c1ccccc1 (stereo not drawn)	-14	i	i	i	i
CCOC(=O)c1ccc(NC(=S)NC(=O)COc2ccccc2)cc1	7.6*	i	i	i	i
Cc1ccc([C@H]2C(C(=O)O)=CC[C@@H](c3ccc4c(c3)OCO4)N2S(=O)(=O)c2ccc(C)cc2)cc1	.	.	.	i	.
CCCN1CC=C2C(C#N)=C(N)C(C#N)(C#N)C(c3cccc(OC)c3OC)C2C1 (stereo not drawn)	-18	i	8*	i	i
CCCN(CCC)C(=O)CSc1nc2c(sc(=S)n2-c2ccc(OCC)cc2)c(=O)[nH]1	-9	i	7*	i	i
O=Cc1[nH]c2ccccc2c1N(C(=O)CCl)c1ccc([N+](=O)[O-])cc1	-27	i	9*	i	i
COc1ccc(/C=N\NC(=S)SCN2C(=O)C3CCC(C)(C2=O)C3(C)C)cc1 (stereo not drawn)	0	i	i	i	16*
O=C(CCCC(=O)Nc1cccc(Br)c1)N/N=C/c1cc([N+](=O)[O-])ccc1O	-9	i	7*	i	i
Cc1ccc(S(=O)(=O)N(C)C)cc1NC(=O)COC(=O)CCC1CCCCC1	-10	i	i	i	i
C=CCNC(=O)C(C#N)c1nc2ccccc2nc1N1CCCCCC1 (stereo not drawn)	-12	i	6*	i	i
CCOC(=O)c1sc2ncnc(NCC(c3cccs3)N(C)C)c2c1C (stereo not drawn)	20*	i	i	i	55*
O=C(COc1cccc2cccnc12)N/N=C/c1ccccc1O	-15	i	i	i	i
O=C(CSc1ncnc2c1cnn2-c1ccccc1)Nc1ccc2c(c1)OCO2	-11	i	i	i	i

Source: PubChem (Johns Hopkins Ion Channel Center)
